Assay results gathered from unrelated publications.
Each line is one published result; the experiments were not run side by side.
Observed: cell growth or viability

SMILES	cell line	method	time	IC50
COc1ccc2c(c1)C(=O)C(=O)N2CCn1cnc2c(N)ncnc21	BALB/3T3 clone A31	SRB	72 h	55.3 µg/mL
Cc1ccc(S(=O)(=O)n2cc(/C=N/NC(=O)c3ccc(Br)cc3)c3ccccc32)cc1	MCF-10A	MTT	48 h	> 50 µM
Clc1ccc(-c2cc(CNc3cccc4cccnc34)on2)c(Cl)c1	K562	MTS	72 h	33 µM
CC(=O)c1ccc2cc(S(=O)(=O)Nc3ccccc3Cl)ccc2c1	MDCK	neutral red	48 h	12.7 µM
Cc1ccc(S(=O)(=O)n2cc(/C=N/NC(=O)c3ccco3)c3ccccc32)cc1	MCF-10A	MTT	48 h	> 50 µM
NC(=S)N/N=C1\C(=O)N(CCn2ncc3c(=O)[nH]cnc32)c2ccc(Cl)cc21	BALB/3T3 clone A31	SRB	72 h	14.3 µg/mL
Cc1ccc(S(=O)(=O)n2cc(/C=N/NC(=O)Cc3cc(F)cc(F)c3)c3ccccc32)cc1	MCF-10A	MTT	48 h	> 50 µM
CC(=O)O[C@@]12CO[C@@H]1C[C@H](O)[C@@]1(C)C(=O)[C@H](O)C3=C(C)[C@@H](OC(=O)[C@H](O)[C@@H](NC(=O)OC(C)(C)C)c4ccccc4)C[C@@](O)([C@@H](OC(=O)c4ccccc4)[C@H]21)C3(C)C	MCF-10A	MTT	48 h	> 100 µM
CC(=O)c1ccc2cc(S(=O)(=O)Nc3ccc(F)cc3)ccc2c1	MDCK	neutral red	48 h	93.4 µM
Nc1ccn([C@@H]2O[C@H](CO)[C@@H](O)C2(F)F)c(=O)n1	4T1	MTT	24 h	5.78 µg/mL
CC(=O)c1ccc2cc(S(=O)(=O)Nc3ccc(Br)cc3)ccc2c1	MDCK	neutral red	48 h	95.8 µM
Cc1ccc(S(=O)(=O)n2cc(/C=N/NC(=O)c3ccccc3C)c3ccccc32)cc1	MCF-10A	MTT	48 h	> 50 µM
Nc1ncnc2c1ncn2CCN1C(=O)C(=O)c2cc(F)ccc21	BALB/3T3 clone A31	SRB	72 h	47.2 µg/mL
COc1cccc2c1C(=O)c1c(O)c3c(c(O)c1C2=O)C[C@@](O)(C(=O)CO)C[C@@H]3O[C@H]1C[C@H](N)[C@H](O)[C@H](C)O1	NCI-H446		96 h	0.0365 µM
CCOC(=O)c1c(C)nc2ccc(-c3ccc(F)cc3F)cc2c1O	MCF-10A	MTT	48 h	≥ 100 µM
COc1cc([C@@H]2c3cc4c(cc3[C@@H](O[C@@H]3O[C@@H]5CO[C@@H](C)O[C@H]5[C@H](O)[C@H]3O)[C@H]3COC(=O)[C@H]23)OCO4)cc(OC)c1O	K562	MTS	72 h	0.03 µM
COc1cccc2c1C(=O)c1c(O)c3c(c(O)c1C2=O)C[C@@](O)(C(=O)CO)C[C@@H]3O[C@H]1C[C@H](N)[C@H](O)[C@H](C)O1	NCI-H446	SRB		0.8 µM
CC(C)[C@@H](C)NC(=O)c1cc(-c2cc3ccccc3n2C)cc(C(=O)NCCc2ccccn2)n1	JHH7	CCK-8		25.3 µM
O=C1C(=O)N(CCn2ncc3c(=O)[nH]cnc32)c2ccc(F)cc21	BALB/3T3 clone A31	SRB	72 h	19.6 µg/mL
NC(=O)c1cnc(NCCc2ccc(O)c(Cl)c2)nc1NCc1ccccc1	JHH7	CCK-8	48 h	1.29 µM
COC[C@H](NC(=O)c1ccn(S(C)(=O)=O)c1)C(=O)Nc1nc(-c2cccc(N3C[C@@H](C)O[C@@H](C)C3)n2)cs1	VCaP	ATP luminescence	7 days	0.0265 µM
CC(=O)c1ccc2cc(S(=O)(=O)Nc3ccccc3C)ccc2c1	MDCK	neutral red	48 h	21.8 µM
Cc1ccc(S(=O)(=O)n2cc(/C=N/NC(=O)c3ccc(C(F)(F)F)cc3)c3ccccc32)cc1	MCF-10A	MTT	48 h	> 50 µM
FC(F)(F)c1cc(OCc2cc(-c3ccc(Cl)cc3Cl)no2)c2ccccc2n1	K562	MTS	72 h	> 100 µM
Cc1ccc(S(=O)(=O)n2cc(/C=N/NC(=O)Cc3ccc(F)cc3F)c3ccccc32)cc1	MCF-10A	MTT	48 h	> 50 µM
O=C1C(=O)N(CCn2ncc3c(=O)[nH]cnc32)c2ccccc21	BALB/3T3 clone A31	SRB	72 h	23.1 µg/mL
Cc1ccc(S(=O)(=O)n2cc(/C=N/NC(=O)Cc3ccccc3C(F)(F)F)c3ccccc32)cc1	MCF-10A	MTT	48 h	> 50 µM
COc1ccc(NS(=O)(=O)c2ccc3cc(C(C)=O)ccc3c2)cc1	MDCK	neutral red	48 h	18.2 µM
CC(C)[C@@H]1NC(=O)/C(=C/c2cnc[nH]2)NC1=O	NCI-H446	SRB		> 15 µM
Nc1nnc(-c2ccccc2O)cc1N1CC2CCC(C1)N2c1ccnc(F)c1	VCaP	ATP luminescence	7 days	> 1 µM
